# Test results taken from ChEMBL document CHEMBL1781931, “Anacardic acid derivatives as inhibitors of glyceraldehyde-3-phosphate dehydrogenase from Trypanosoma cruzi” (Bioorg Med Chem, 2008).
# Activity calls are given as the source filed them. The calls are words filed in the database; no cut-off is given here.
# Target: T1, Glyceraldehyde-3-phosphate dehydrogenase, glycosomal (Trypanosoma cruzi, UniProt P22513)
# Assay: Non-competitive inhibition of Trypanosoma cruzi recombinant glycosomal GAPDH expressed in Escherichia coli assessed as dissociation constant for binary enzyme-inhibitor complex using D-glyceraldehyde-3-phosphate substrate by Lineweaver-Burk plot method
# Outline: (§1)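 Inhibition type and Ki/αKi were determined against each substrate (G-3-P or NAD+), varying that substrate at 3 or 4 inhibitor concentrations. Conditions were otherwise those of the 340 nm NADH assay: 20 nM recombinant GAPDH, pH 7.5 triethanolamine buffer, 25 °C. Double-reciprocal plots were used, with parameters fitted in an enzyme-kinetics module. Means are of ≥3 experiments.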
# T1 sequence (P22513 whole entry): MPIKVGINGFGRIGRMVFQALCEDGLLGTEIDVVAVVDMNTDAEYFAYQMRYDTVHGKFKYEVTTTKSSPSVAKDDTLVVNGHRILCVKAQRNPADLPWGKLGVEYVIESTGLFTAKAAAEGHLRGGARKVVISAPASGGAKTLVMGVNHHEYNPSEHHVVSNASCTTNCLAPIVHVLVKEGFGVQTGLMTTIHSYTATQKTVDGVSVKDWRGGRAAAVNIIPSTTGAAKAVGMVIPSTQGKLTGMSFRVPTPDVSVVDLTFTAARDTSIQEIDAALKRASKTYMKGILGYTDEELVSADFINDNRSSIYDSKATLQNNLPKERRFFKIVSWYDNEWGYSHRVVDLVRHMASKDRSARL
row,Structure (SMILES),Ki [µM]
1,C=CC/C=C\C/C=C\CCCCCCCc1cccc(O)c1C(=O)O [ANACARDIC ACID],2
2,CCCCCCCCCCCCc1cccc(O)c1C(=O)O,4

# Target: T1, Glyceraldehyde-3-phosphate dehydrogenase, glycosomal
# Assay: Inhibition of Trypanosoma cruzi recombinant glycosomal GAPDH expressed in Escherichia coli using GAPDH and D-glyceraldehyde-3-phosphate
# Outline: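 Recombinant T. cruzi GAPDH (20 nM; E. coli-expressed, purified by hydrophobic then cation-exchange chromatography) assayed at 25 °C in triplicate. Buffer: 100 mM triethanolamine-HCl pH 7.5, 1 mM EDTA, 1 mM 2-mercaptoethanol, 30 mM arsenate, 400 µM NAD+, 300 µM G-3-P. NADH formation read at 340 nm for 8 min. Initial rates give % inhibition; IC50 from ≥5 inhibitor concentrations by nonlinear regression.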
row,Structure (SMILES),IC50 [µM]
1,CCOC(=O)c1c(C=CCCCCOC2CCCCO2)cccc1OC (mixture of isomers),> 300
2,O=C(O)c1c(O)cccc1CCCCCCO,> 250
3,CCCCCCCCCCCCc1cccc(O)c1C(=O)OCC,215
4,C=CC/C=C\C/C=C\CCCCCCCc1cccc(O)c1C(=O)O [ANACARDIC ACID],28
5,CCCCCCCCCCCCc1cccc(OC)c1C(=O)OCC,> 250
6,CCCCCCCCCc1cccc(O)c1C(=O)O,200
7,CCOC(=O)c1c(O)cccc1CCCCCCCCO,> 250
8,CCOC(=O)c1c(C=CCCCCCCOC2CCCCO2)cccc1OC (mixture of isomers),> 300
9,CCOC(=O)c1c(O)cccc1CCCCCCCCCCO,> 250
10,CCCCCCCCCCCCc1cccc(O)c1C(=O)O,55
11,CCOC(=O)c1c(O)cccc1CCCCCCO,> 250
12,O=C(O)c1c(O)cccc1CCCCCCCCO,> 250
13,CCCCCCCCCCC=Cc1cccc(OC)c1C(=O)OCC (mixture of isomers),> 300
14,CCOC(=O)c1c(C=CCCCCCCCCOC2CCCCO2)cccc1OC (mixture of isomers),> 300
15,O=C(O)c1c(O)cccc1CCCCCCCCCCO,240
16,O=CCCCCCCCc1cccc(O)c1C(=O)O,> 250
17,CCOC(=O)c1c(CCCCCCCCCCOC2CCCCO2)cccc1OC (configuration not stated),> 250
18,CCCCCCCC=Cc1cccc(OC)c1C(=O)OCC (mixture of isomers),> 300
19,CCCCCCCCCc1cccc(O)c1C(=O)OCC,> 250
20,CCOC(=O)c1c(CCCCCCCCOC2CCCCO2)cccc1OC (configuration not stated),> 250
21,CCCCCCCCCc1cccc(OC)c1C(=O)OCC,> 250
22,CCOC(=O)c1c(CCCCCCOC2CCCCO2)cccc1OC (configuration not stated),> 250

# Target: T1, Glyceraldehyde-3-phosphate dehydrogenase, glycosomal
# Assay: Non-competitive inhibition of Trypanosoma cruzi recombinant glycosomal GAPDH expressed in Escherichia coli assessed as dissociation constant for binary enzyme-inhibitor complex using NAD+ substrate by Lineweaver-Burk plot method
# Outline: as §1
row,Structure (SMILES),Ki [µM]
1,C=CC/C=C\C/C=C\CCCCCCCc1cccc(O)c1C(=O)O [ANACARDIC ACID],4
2,CCCCCCCCCCCCc1cccc(O)c1C(=O)O,5

# Target: T1, Glyceraldehyde-3-phosphate dehydrogenase, glycosomal
# Assay: Non-competitive inhibition of Trypanosoma cruzi recombinant glycosomal GAPDH expressed in Escherichia coli assessed as dissociation constant for ternary enzyme-substrate-inhibitor complex using NAD+ substrate by Lineweaver-Burk plot method
# Outline: as §1
row,Structure (SMILES),Ki [µM]
1,C=CC/C=C\C/C=C\CCCCCCCc1cccc(O)c1C(=O)O [ANACARDIC ACID],6
2,CCCCCCCCCCCCc1cccc(O)c1C(=O)O,43

# Target: T1, Glyceraldehyde-3-phosphate dehydrogenase, glycosomal
# Assay: Non-competitive inhibition of Trypanosoma cruzi recombinant glycosomal GAPDH expressed in Escherichia coli assessed as dissociation constant for ternary enzyme-substrate-inhibitor complex using D-glyceraldehyde-3-phosphate substrate by Lineweaver-Burk plot method
# Outline: as §1
row,Structure (SMILES),Ki [µM]
1,C=CC/C=C\C/C=C\CCCCCCCc1cccc(O)c1C(=O)O [ANACARDIC ACID],4
2,CCCCCCCCCCCCc1cccc(O)c1C(=O)O,38

# Target: Glyceraldehyde-3-phosphate dehydrogenase, glycosomal (Trypanosoma cruzi) (UniProt P22513)
# Assay: Inhibition of Trypanosoma cruzi recombinant glycosomal GAPDH expressed in Escherichia coli using GAPDH and D-glyceraldehyde-3-phosphate in presence of 0.01% Triton X-100
# Outline: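 Assay as for the standard GAPDH rate measurement: 20 nM recombinant enzyme, triethanolamine-HCl pH 7.5 with EDTA, 2-mercaptoethanol, arsenate, 400 µM NAD+ and 300 µM G-3-P, 25 °C, NADH followed at 340 nm. Triton X-100 was added to 0.01% final, from a freshly made 1% (v/v) stock in triethanolamine buffer, to test for nonspecific inhibition.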
# Sequence of Glyceraldehyde-3-phosphate dehydrogenase, glycosomal (Trypanosoma cruzi) (P22513 whole entry): as above
row,Structure (SMILES),inhibition
1,C=CC/C=C\C/C=C\CCCCCCCc1cccc(O)c1C(=O)O [ANACARDIC ACID],Active
2,CCCCCCCCCCCCc1cccc(O)c1C(=O)O,Active
